From ChEMBL document CHEMBL1144458, “Aminothiazole inhibitors of HCV RNA polymerase” (Bioorg Med Chem Lett, 2005)

Tested on: not listed separately
Test: Permeability determined in Caco-2 experiment
Format: ADME
Details: human, read-out: Permeability

Work on `O=C(O)c1cnc(N(C(=O)c2ccc(OCc3cccc(C(F)(F)F)c3)cc2)C2CCCCC2)s1` yielded a Papp of 14.7 ×10⁻⁶ cm/s.

Molecular target: Cytochrome P450 2D6 (Homo sapiens, UniProt P10635)
Test: Inhibitory concentration against Cytochrome P450 2D6
Format: ADME
Details: not given

Sequence of Cytochrome P450 2D6 (P10635 whole entry): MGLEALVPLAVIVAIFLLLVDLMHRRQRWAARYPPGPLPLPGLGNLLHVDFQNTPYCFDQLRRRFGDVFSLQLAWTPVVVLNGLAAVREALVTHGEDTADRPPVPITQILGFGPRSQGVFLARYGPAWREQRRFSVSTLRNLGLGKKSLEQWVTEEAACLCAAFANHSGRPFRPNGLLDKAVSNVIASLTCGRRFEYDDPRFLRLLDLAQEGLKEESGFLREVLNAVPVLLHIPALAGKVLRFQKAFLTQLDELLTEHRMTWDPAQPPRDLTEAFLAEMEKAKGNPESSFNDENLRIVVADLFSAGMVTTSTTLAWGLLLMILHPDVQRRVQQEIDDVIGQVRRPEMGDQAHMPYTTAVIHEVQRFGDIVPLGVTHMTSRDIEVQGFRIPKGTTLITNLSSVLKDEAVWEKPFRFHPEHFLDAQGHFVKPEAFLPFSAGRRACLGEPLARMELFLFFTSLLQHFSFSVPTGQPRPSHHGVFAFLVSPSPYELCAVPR

In the case of `O=C(O)c1cnc(N(C(=O)c2ccc(OCc3cccc(C(F)(F)F)c3)cc2)C2CCCCC2)s1`, the IC50 is reported as > 30 µM.

Molecular target: RNA-directed RNA polymerase (Hepacivirus hominis, UniProt O39930)
Test: Inhibitory concentration against RNA dependent RNA polymerase nonstructural protein 5B of hepatitis C virus
Details: not given
Outline: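 HCV NS5B D55 construct (6 nM), scintillation proximity assay: biotinylated oligoG12/polyC template-primer with GTP plus [3H]-GTP, in 20 mM HEPES pH 7.3, 7.5 mM DTT, 10 mM MgCl2, 60 mM NaCl, BSA, and RNasin, for 50 min at room temperature. Stopped with streptavidin SPA beads plus 100 mM EDTA; incorporated label counted. IC50 from single experiments over 11 serial 2-fold dilutions.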

Sequence of RNA-directed RNA polymerase (O39930 whole entry): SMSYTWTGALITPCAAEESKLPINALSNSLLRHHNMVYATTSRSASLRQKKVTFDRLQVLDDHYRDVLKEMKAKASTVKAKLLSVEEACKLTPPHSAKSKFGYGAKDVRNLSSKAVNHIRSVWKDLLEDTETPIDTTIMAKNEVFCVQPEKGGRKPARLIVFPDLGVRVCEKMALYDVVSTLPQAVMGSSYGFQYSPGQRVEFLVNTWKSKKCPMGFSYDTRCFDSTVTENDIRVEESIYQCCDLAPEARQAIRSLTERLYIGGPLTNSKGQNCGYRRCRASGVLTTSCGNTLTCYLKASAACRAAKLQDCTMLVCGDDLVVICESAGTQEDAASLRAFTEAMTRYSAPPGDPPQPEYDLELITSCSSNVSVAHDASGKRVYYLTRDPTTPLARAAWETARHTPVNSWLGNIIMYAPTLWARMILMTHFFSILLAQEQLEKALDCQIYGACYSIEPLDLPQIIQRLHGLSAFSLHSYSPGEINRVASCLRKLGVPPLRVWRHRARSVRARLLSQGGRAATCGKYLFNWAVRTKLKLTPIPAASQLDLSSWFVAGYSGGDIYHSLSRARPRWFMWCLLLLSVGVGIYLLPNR

Point of comparison: `O=C(O)c1cnc(N(C(=O)c2ccc(OC3CCCCC3)cc2)C2CCCCC2)s1`, IC50 5.5 µM. Against it:
- CC(C)N(C(=O)c1ccc(Oc2ccccc2)cc1)c1nc(C(=O)O)cs1 — higher, > 50 µM
- C[C@H]1CCCC[C@@H]1N(C(=O)c1ccc(Oc2ccccc2)cc1)c1ncc(C(=O)O)s1 (single isomer, unassigned; trans) — 1.7-fold higher, 9.4 µM
- COc1cccc(Oc2ccc(C(=O)N(c3ncc(C(=O)O)s3)C3CCCCC3)cc2)c1 — 1.8-fold lower, 3.1 µM
- O=C(O)c1cnc(N(C(=O)c2ccc(Oc3ccccc3)cc2)C2CCCCC2)s1 — within 1.5-fold, 7 µM
- O=C(O)c1cnc(N(C(=O)c2ccc(OCc3ccccc3)cc2)C2CCCCC2)s1 — within 1.5-fold, 6.5 µM
- O=C(O)c1cnc(N(C(=O)c2ccc(OCc3cccs3)cc2)C2CCCCC2)s1 — within 1.5-fold, 7 µM
- O=C(O)c1cnc(N(C(=O)c2ccc(OCc3ccc(F)cc3)cc2)C2CCCCC2)s1 — within 1.5-fold, 3.9 µM
- COc1ccc(Oc2ccc(C(=O)N(c3ncc(C(=O)O)s3)C3CCCCC3)cc2)cc1OC — 1.6-fold lower, 3.5 µM
- C[C@@H]1CCCC[C@H]1N(C(=O)c1ccc(Oc2ccccc2)cc1)c1nc(C(=O)O)cs1 (stereo in doubt; trans) — 2-fold higher, 11 µM
- C[C@H]1CC[C@@H](N(C(=O)c2ccc(Oc3ccccc3)cc2)c2nc(C(=O)O)cs2)CC1 (stereo in doubt; cis) — within 1.5-fold, 5.7 µM
- C[C@@H]1C[C@@H](N(C(=O)c2ccc(Oc3ccccc3)cc2)c2nc(C(=O)O)cs2)CC(C)(C)C1 (single isomer, unassigned) — the same, 5.5 µM
- C[C@@H]1CCCC[C@H]1N(C(=O)c1ccc(Oc2ccccc2)cc1)c1nc(C(=O)O)cs1 (stereo in doubt; cis) — within 1.5-fold, 7.6 µM
- O=C(O)c1cnc(N(C(=O)c2ccc(Oc3ccc(Cl)cc3)cc2)C2CCCCC2)s1 — within 1.5-fold, 4.2 µM
- O=C(O)c1cnc(N(C(=O)c2ccc(OCc3ccccn3)cc2)C2CCCCC2)s1 — 2.7-fold higher, 15 µM
- C[C@H]1CC[C@H](N(C(=O)c2ccc(Oc3ccccc3)cc2)c2ncc(C(=O)O)s2)CC1 (stereo in doubt; trans) — within 1.5-fold, 5 µM
- O=C(Nc1ncc(C(=O)O)s1)c1ccc(Oc2ccccc2)cc1 — higher, > 50 µM
- O=C(O)c1cnc(N(C(=O)c2ccc(OCc3cccc(C(F)(F)F)c3)cc2)C2CCCCC2)s1 — 3.9-fold lower, 1.4 µM
- O=C(O)c1cnc(N(C(=O)c2ccc(Oc3cccc(C(F)(F)F)c3)cc2)C2CCCCC2)s1 — within 1.5-fold, 4.4 µM
- O=C(O)c1cnc(N(C(=O)c2ccc(Oc3ccccc3)cc2)C2CCS(=O)(=O)CC2)s1 — higher, > 50 µM
- C[C@@H]1C[C@@H](N(C(=O)c2ccc(Oc3ccccc3)cc2)c2ncc(C(=O)O)s2)CC(C)(C)C1 (single isomer, unassigned) — within 1.5-fold, 6 µM
- CC(C)(C)[C@H]1CC[C@@H](N(C(=O)c2ccc(Oc3ccccc3)cc2)c2nc(C(=O)O)cs2)CC1 (stereo in doubt; cis) — 2-fold lower, 2.8 µM
- O=C(O)c1cnc(N(C(=O)c2ccc(Oc3ccccc3)cc2)C2CCSCC2)s1 — 2.4-fold higher, 13 µM
- CC(C)(C)[C@H]1CC[C@H](N(C(=O)c2ccc(Oc3ccccc3)cc2)c2ncc(C(=O)O)s2)CC1 (stereo in doubt; trans) — within 1.5-fold, 6 µM
- O=C(O)c1csc(N(C(=O)c2ccc(Oc3ccccc3)cc2)C2CCCCC2)n1 — 1.8-fold higher, 10 µM
- CC(C)(C)[C@H]1CC[C@H](N(C(=O)c2ccc(Oc3ccccc3)cc2)c2ncc(C(=O)O)s2)CC1 (stereo in doubt; cis) — 1.6-fold lower, 3.4 µM
- O=C(O)c1cnc(N(C(=O)c2ccc(Oc3cccc(Cl)c3)cc2)C2CCCCC2)s1 — 2-fold lower, 2.8 µM
- O=C(O)c1cnc(N(C(=O)c2ccc(OCc3ccccc3F)cc2)C2CCCCC2)s1 — within 1.5-fold, 4 µM
- O=C(O)c1cnc(N(C(=O)c2ccc(OCc3cccc(F)c3)cc2)C2CCCCC2)s1 — within 1.5-fold, 6.5 µM
- O=C(O)c1cnc(N(C(=O)c2ccc(Oc3cccc(OC(F)(F)F)c3)cc2)C2CCCCC2)s1 — within 1.5-fold, 5.2 µM
- C[C@H]1CCCC[C@@H]1N(C(=O)c1ccc(Oc2ccccc2)cc1)c1ncc(C(=O)O)s1 (single isomer, unassigned; cis) — within 1.5-fold, 6.1 µM
- O=C(O)c1cnc(N(C(=O)c2ccc(OCc3ccccc3C(F)(F)F)cc2)C2CCCCC2)s1 — within 1.5-fold, 5.1 µM
- CC(C)N(C(=O)c1ccc(Oc2ccccc2)cc1)c1ncc(C(=O)O)s1 — higher, > 50 µM
- O=C(O)c1cnc(N(C(=O)c2ccc(Oc3ccc(Cl)c(Cl)c3)cc2)C2CCCCC2)s1 — 2.1-fold lower, 2.6 µM
- C[C@H]1CC[C@H](N(C(=O)c2ccc(Oc3ccccc3)cc2)c2ncc(C(=O)O)s2)CC1 (stereo in doubt; cis) — within 1.5-fold, 6.6 µM
- COc1cccc(COc2ccc(C(=O)N(c3ncc(C(=O)O)s3)C3CCCCC3)cc2)c1 — 1.7-fold lower, 3.2 µM
- O=C(Nc1nc(C(=O)O)cs1)c1ccc(Oc2ccccc2)cc1 — higher, > 50 µM
- COc1ccccc1Oc1ccc(C(=O)N(c2ncc(C(=O)O)s2)C2CCCCC2)cc1 — 1.5-fold higher, 8.5 µM
- CC(C)(C)[C@H]1CC[C@@H](N(C(=O)c2ccc(Oc3ccccc3)cc2)c2nc(C(=O)O)cs2)CC1 (stereo in doubt; trans) — within 1.5-fold, 4.7 µM
- C[C@H]1CC[C@@H](N(C(=O)c2ccc(Oc3ccccc3)cc2)c2nc(C(=O)O)cs2)CC1 (stereo in doubt; trans) — within 1.5-fold, 5.4 µM
- COc1ccccc1COc1ccc(C(=O)N(c2ncc(C(=O)O)s2)C2CCCCC2)cc1 — 1.5-fold higher, 8.5 µM

Molecular target: Cytochrome P450 3A4 (Homo sapiens, UniProt P08684)
Test: Inhibitory concentration against Cytochrome P450 3A4
Format: ADME
Details: not given

Sequence of Cytochrome P450 3A4 (P08684 whole entry): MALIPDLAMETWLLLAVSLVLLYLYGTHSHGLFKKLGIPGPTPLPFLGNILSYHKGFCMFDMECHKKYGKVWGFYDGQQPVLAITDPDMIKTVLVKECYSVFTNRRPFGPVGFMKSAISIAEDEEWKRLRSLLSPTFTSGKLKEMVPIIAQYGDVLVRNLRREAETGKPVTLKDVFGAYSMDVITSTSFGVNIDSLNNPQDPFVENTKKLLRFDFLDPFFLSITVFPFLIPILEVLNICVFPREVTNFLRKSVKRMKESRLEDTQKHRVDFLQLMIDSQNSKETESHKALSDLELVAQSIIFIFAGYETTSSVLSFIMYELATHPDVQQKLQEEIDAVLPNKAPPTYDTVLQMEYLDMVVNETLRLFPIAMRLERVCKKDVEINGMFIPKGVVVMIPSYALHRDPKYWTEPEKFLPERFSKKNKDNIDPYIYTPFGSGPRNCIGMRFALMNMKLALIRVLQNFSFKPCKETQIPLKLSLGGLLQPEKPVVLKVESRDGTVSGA

With `O=C(O)c1cnc(N(C(=O)c2ccc(OCc3cccc(C(F)(F)F)c3)cc2)C2CCCCC2)s1` the IC50 was > 30 µM.

Tested on: not listed separately
Test: Clearance rate from human hepatocytes
Format: ADME, Liver, Hepatocyte
Details: not given

Work on `O=C(O)c1cnc(N(C(=O)c2ccc(OCc3cccc(C(F)(F)F)c3)cc2)C2CCCCC2)s1` yielded a CL of 5 lL/min/million.
